This passage reports Activity and EC50 results from ChEMBL document CHEMBL4043134, “Isolation and lipolytic activity of eurycomanone and its epoxy derivative from Eurycoma longifolia” (Bioorg Med Chem, 2017).

Data set [1] relates to 3T3-L1. The data set can be described thus: Antiobesity activity in mouse 3T3L1 cells assessed as reduction in accumulation of lipid droplets up to 100 uM administered on day 4 post differentiation induction measured on day 9 by Oil Red O staining-based microscopic analysis relative to control. It counts as functional, cell-based.
Data set [2] deals with 3T3-L1. Put plainly: Antiobesity activity in mouse 3T3L1 cells assessed as increase in glycerol release up to 100 uM after 24 hrs relative to control. It counts as functional, cell-based. In short, it runs like this: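 Mouse 3T3-L1 preadipocytes were differentiated from day 0 (one day post-confluence) in 10% FBS/DMEM with 0.5 mM IBMX, 0.25 μM DEX and 5 μg/mL insulin, then switched to insulin medium, then plain medium; used on day 8. Samples were dissolved in DMSO and diluted into phenol-red-free DMEM, applied for 24 h. Medium glycerol was measured with free glycerol reagent (37 °C, 5 min, A540) relative to control; 1 μM isoproterenol positive control; mean ± SEM, n=6, Dunnett's test.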

In data set [3] the test system is Mus musculus. Put plainly: Activation of ERK in mouse 3T3-L1 cells assessed as lipolytic activity by measuring increase in glycerol release at 25 uM administered 1 hr after ERK inhibitor addition measured after 24 hrs in presence of 20 uM ERK inhibitor PD 98059. It counts as cell-based. Summed up: (§1)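 Day-8 differentiated 3T3-L1 adipocytes were preincubated with the specified inhibitor for 1 h, then incubated with sample plus inhibitor for 24 h in phenol-red-free DMEM. Released glycerol in the medium was quantified with free glycerol reagent (37 °C, 5 min, A540) and expressed relative to control.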

Data set [4] concerns Mus musculus. The data set can be described thus: Activation of PKA in mouse 3T3-L1 cells assessed as lipolytic activity by measuring increase in glycerol release at 25 uM administered 1 hr after PKA inhibitor addition measured after 24 hrs in presence of 20 uM PKA inhibitor H-89. It counts as cell-based. In short, it runs like this:
as §1

The test system of data set [5] is 3T3-L1. The data set can be described thus: Antiobesity activity in mouse 3T3L1 cells assessed as reduction in accumulation of lipid droplets administered on day 4 post differentiation induction measured on day 9 by Oil Red O staining-based microscopic analysis. It counts as functional, cell-based.
Data set [6] has as its system 3T3-L1. Put plainly: Antiobesity activity in mouse 3T3L1 cells assessed as increase in glycerol release after 24 hrs. It counts as functional, cell-based. To be noted: for EC50: 3T3-L1, 24 h. Summed up:
(§2)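 3T3-L1 preadipocytes were differentiated with IBMX (0.5 mM), DEX (0.25 μM) and insulin (5 μg/mL) from day 0, then insulin alone, then plain 10% FBS/DMEM. On day 8 they were exposed to sample (DMSO stock diluted in phenol-red-free DMEM) for 24 h. Medium was mixed with free glycerol reagent (37 °C, 5 min) and read at A540, relative to control. Mean ± SEM, n=6.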

The species entered for data set [7] is Mus musculus. Put plainly: Induction of PKA phosphorylation in mouse 3T3-L1 cells at 12.5 uM in presence of 20 uM H-89 by immunoblotting. It counts as cell-based.
For data set [8], the target named is Beta-3 adrenergic receptor (Mus musculus) (UniProt P25962). Put plainly: Activation of beta3 adrenergic receptor in mouse 3T3-L1 cells assessed as lipolytic activity by measuring increase in glycerol release at 25 uM administered 1 hr after beta3 adrenergic receptor inhibitor addition measured after 24 hrs in presence of 20 uM […] inhibitor propranolol. It counts as cell-based. Summed up: as §1
Sequence of Beta-3 adrenergic receptor (Mus musculus) (P25962 whole entry): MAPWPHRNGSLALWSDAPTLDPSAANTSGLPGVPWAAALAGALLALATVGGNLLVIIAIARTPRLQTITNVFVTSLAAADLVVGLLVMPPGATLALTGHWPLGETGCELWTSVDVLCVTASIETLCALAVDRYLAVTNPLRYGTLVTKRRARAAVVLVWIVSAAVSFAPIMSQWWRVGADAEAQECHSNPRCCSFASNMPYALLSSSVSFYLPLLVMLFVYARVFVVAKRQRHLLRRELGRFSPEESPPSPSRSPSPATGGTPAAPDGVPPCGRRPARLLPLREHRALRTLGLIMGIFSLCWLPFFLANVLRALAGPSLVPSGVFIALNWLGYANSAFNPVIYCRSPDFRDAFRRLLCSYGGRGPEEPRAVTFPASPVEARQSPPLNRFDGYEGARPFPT

In data set [9] the test system is 3T3-L1. Put plainly: Cytotoxicity against mouse 3T3L1 cells assessed as reduction in cell viability up to 100 uM after 6 to 48 hrs by CCK-8 assay. It counts as cell-based. A general note: Formazan colour is commonly taken as a measure of viable cells.
For data set [10], the system named is 3T3-L1. The data set can be described thus: Antiobesity activity in mouse 3T3L1 cells assessed as glycerol release at 1 uM after 24 hrs relative to control. It counts as functional. Summed up:
as §2

Active and inactive are the calls of the source. The calls are words filed in the database; no cut-off is given here.

Take `CC1=CC(=O)[C@@H](O)[C@]2(C)C3[C@]4(O)OC[C@@]35[C@@H](C[C@@H]12)OC(=O)[C@H](O)[C@@]5(O)[C@@](O)(CO)[C@H]4O` (some centres undefined): the result in data set [1] and in [2] was inactive.

With `C=C1[C@@H](O)[C@@]2(O)OC[C@]34C2[C@@]2(C)[C@H](O)C(=O)C=C(C)[C@@H]2C[C@H]3OC(=O)[C@H](O)[C@@]14O` (some centres undefined), the outcome in data set [3] and in data set [8] was inactive. For the same compound, the outcome in [4] and in data set [7] was Active. Further, the values for the Activity entry in [5], in data set [6] and in data set [9] were “Dose-dependent effect”, “Dose-dependent effect” and “Non-Toxic”, respectively. The EC50 in data set [6] was 14.6 µM.

As to `CC(C)NCC(O)c1ccc(O)c(O)c1` (centres undefined) [ISOPROTERENOL], the Activity in data set [10] came to 322%.

Turning to `CC1=CC(=O)[C@@H](O)[C@]2(C)C3[C@]4(O)OC[C@@]35[C@@H](C[C@@H]12)OC(=O)[C@H](O)[C@@]5(O)[C@@]1(CO1)[C@H]4O` (some centres undefined), the result in data set [3] and in data set [8] was inactive. Besides, the result in [4] and in data set [7] was Active. Besides, the Activity result in [5] was “Dose-dependent effect”; in data set [6] it was “Dose-dependent effect”; in data set [9] it was “Non-Toxic”. Further, the EC50 in data set [6] amounted to 8.6 µM.

In general, EC50 refers to the concentration at which the effect is half-maximal.
